In brackets after ≈: the same amount, converted by molar mass.
Tests used:
Leishmania donovani = assay: Antileishmanial activity against Leishmania donovani MHOM/ET/67/L82 axenic amastigotes after 72 hrs by resazurin assay; format: functional, organism-based; details: MHOM/ET/67/L82, 72 h
In short: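 L. donovani MHOM/ET/67/L82 amastigotes grown axenically at 37°C in synthetic minimal medium at pH 5.4 with 10% heat-inactivated FBS under 5% CO2. 1 × 10⁵ amastigotes per well with seven threefold dilutions, 30 to 0.041 μg/ml. After 72 h, resazurin added for 2–4 h more. Fluorescence read at ex 536/em 588 nm. IC50 taken from sigmoidal curve. Run in duplicate, with an independent repeat for actives.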

Squalene synthase = target: T1, Squalene synthase (Homo sapiens, UniProt P37268); assay: Inhibition of human recombinant squalene synthase expressed in Escherichia coli BL21(DE3 pLysS) up to 1 uM by liquid scintillation counter
T1 sequence (P37268 whole entry): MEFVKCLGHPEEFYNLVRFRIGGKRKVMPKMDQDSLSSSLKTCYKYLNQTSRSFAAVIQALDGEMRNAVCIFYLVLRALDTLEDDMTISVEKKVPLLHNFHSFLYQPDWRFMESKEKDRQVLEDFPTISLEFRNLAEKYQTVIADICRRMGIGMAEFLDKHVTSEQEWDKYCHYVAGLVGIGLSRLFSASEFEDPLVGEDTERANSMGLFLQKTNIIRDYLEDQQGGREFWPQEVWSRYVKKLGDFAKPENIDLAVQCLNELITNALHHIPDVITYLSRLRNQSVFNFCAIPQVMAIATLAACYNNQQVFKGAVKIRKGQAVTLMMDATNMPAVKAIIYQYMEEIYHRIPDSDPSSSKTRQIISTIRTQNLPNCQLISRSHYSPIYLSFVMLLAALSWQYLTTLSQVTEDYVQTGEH
In short: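 Human SQS in extracts of E. coli BL21(DE3 pLysS) carrying pHSS16, assayed under the same conditions as the L. major enzyme. Buffer: phosphate pH 7.4, MgCl2, CHAPS, Tween 80, DTT, BSA, and NADPH with a regenerating system. Substrate 0.5 μM radiolabelled farnesyl pyrophosphate. Squalene band radioactivity counted by scintillation.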

Leishmania amazonensis [1] = assay: Antileishmanial activity against Leishmania mexicana amazonensis promastigotes by trypan blue exclusion method; format: functional, organism-based
In short: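 L. mexicana amazonensis promastigotes cultured in liver infusion-tryptose medium with lactalbumin and 10% FCS at 26°C, unagitated. Cultures started at 2 × 10⁶ cells/ml and drug added at 0.5–1 × 10⁷ cells/ml. Density counted by electronic particle counter and hemocytometer. Viability by trypan blue exclusion. Triplicate growth experiments.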

L6 = assay: Cytotoxicity against rat L6 cells after 72 hrs by resazurin assay; format: cell-based; details: L6, 72 h
In short: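 L-6 cells seeded at 4 × 10⁴ cells/ml in RPMI 1640 with 10% FBS and 2 mM L-glutamine. After 24 h, medium replaced with serial drug dilution and incubated for 72 h at 37°C in 5% CO2. Resazurin added for 2–4 h, fluorescence read at ex 536/em 588 nm. IC50 from sigmoidal curve. Duplicate, with an independent repeat for actives.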

Leishmania amazonensis [2] = assay: Inhibition of sterol biosynthesis in Leishmania mexicana amazonensis promastigotes assessed as reduction in endogenous episterol level at 0.1 uM after 96 hrs by gas-liquid chromatography; format: functional; parameters: scale not given: the % may be the effect or the level left
In short: (§1)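 L. mexicana promastigotes exposed to compound for 96 h. Total lipids extracted and neutral sterols separated from polar lipids by silicic acid column chromatography. Sterols analysed by TLC and by quantitative capillary gas-liquid chromatography with mass spectrometry. Composition expressed as mass % of free sterols, compared with untreated control.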

Leishmania amazonensis [3] = assay: Inhibition of sterol biosynthesis in Leishmania mexicana amazonensis promastigotes assessed as reduction in endogenous 5-dehydro episterol level at 0.1 uM after 96 hrs by gas-liquid chromatography; format: functional; parameters: scale not given: the % may be the effect or the level left; in short: as §1
Leishmania amazonensis [4] = assay: Inhibition of sterol biosynthesis in Leishmania mexicana amazonensis promastigotes assessed as reduction in exogenous cholesterol level at 0.1 uM after 96 hrs by gas-liquid chromatography; format: functional; parameters: scale not given: the % may be the effect or the level left; in short: as §1
Leishmania amazonensis [5] = assay: Inhibition of sterol biosynthesis in Leishmania mexicana amazonensis promastigotes assessed as reduction in exogenous cholesterol level at 0.3 uM after 96 hrs by gas-liquid chromatography; format: functional; parameters: scale not given: the % may be the effect or the level left
In short: (§2)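 Promastigotes grown in liver infusion-tryptose medium with lactalbumin and 10% fetal calf serum at 26°C, static; drug added at 0.5 × 10⁷ to 1 × 10⁷ cells/ml and cells exposed for 96 h. Total lipids extracted; neutral lipids separated from polar lipids by silicic acid column chromatography; free sterols quantified by capillary gas-liquid chromatography and mass spectrometry as mass % of total sterols.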

Plasmodium falciparum = assay: Antiplasmodial activity after 48 hrs against chloroquine and pyrimethamine-resistant Plasmodium falciparum K1 in human erythrocytes by [3H]hypoxanthine uptake; format: functional, organism-based
In short: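 P. falciparum K1 in human red cells in RPMI 1640 with 5% Albumax, exposed to serial drug dilutions. Incubated 48 h at 37°C under reduced oxygen, then 0.5 μCi [³H]hypoxanthine per well for 24 h more. Cells harvested onto glass-fibre filters and counted by scintillation. Result expressed as % of untreated control, with IC50 from sigmoidal curve. Duplicate, plus an independent repeat for actives.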

[6] = system: Trypanosoma brucei rhodesiense; assay: Trypanocidal activity against Trypanosoma brucei rhodesiense STIB 900 bloodstream form after 72 hrs by resazurin assay; format: functional, organism-based; details: STIB 900, 72 h
In short: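 T. b. rhodesiense STIB 900 bloodstream forms in MEM with 2-mercaptoethanol and 15% heat-inactivated horse serum, with serial drug dilutions. Incubated 72 h at 37°C in 5% CO2. Resazurin added for 2–4 h more, fluorescence read at ex 536/em 588 nm. IC50 from sigmoidal curve. Duplicate, with an independent repeat for actives.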

[7] = target: T2, Farnesyltransferase, putative (Leishmania major, UniProt Q4Q5W4); assay: Inhibition of Leishmania major recombinant squalene synthase expressed in Escherichia coli by liquid scintillation counter
T2 sequence (Q4Q5W4 whole entry): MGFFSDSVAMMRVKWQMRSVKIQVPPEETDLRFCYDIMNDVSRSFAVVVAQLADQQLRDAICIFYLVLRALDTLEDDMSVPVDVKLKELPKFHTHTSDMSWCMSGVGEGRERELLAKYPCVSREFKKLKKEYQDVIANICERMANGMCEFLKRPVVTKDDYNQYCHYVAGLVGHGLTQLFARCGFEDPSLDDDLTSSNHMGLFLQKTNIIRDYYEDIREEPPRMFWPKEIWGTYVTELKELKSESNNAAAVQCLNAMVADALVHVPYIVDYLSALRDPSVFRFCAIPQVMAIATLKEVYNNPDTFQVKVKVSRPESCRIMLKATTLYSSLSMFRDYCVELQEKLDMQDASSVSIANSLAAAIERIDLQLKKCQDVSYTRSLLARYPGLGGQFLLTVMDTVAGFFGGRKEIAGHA
In short: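 Soluble E. coli extract expressing L. major SQS truncated by 16 N-terminal and 40 C-terminal residues. Buffer: 50 mM phosphate pH 7.4, 20 mM MgCl2, 5 mM CHAPS, 1% Tween 80, 10 mM DTT, BSA, 0.25 mM NADPH, and a glucose-6-phosphate/G6PDH regenerating system. Substrate 0.5 μM radiolabelled farnesyl pyrophosphate. Squalene band counted by scintillation. IC50 from hyperbolic plot of five concentrations in duplicate, usually run twice.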

Leishmania amazonensis [8] = assay: Inhibition of sterol biosynthesis in Leishmania mexicana amazonensis promastigotes assessed as reduction in endogenous episterol level at 0.3 uM after 96 hrs by gas-liquid chromatography; format: functional; parameters: scale not given: the % may be the effect or the level left; in short: as §2
Leishmania amazonensis [9] = assay: Inhibition of sterol biosynthesis in Leishmania mexicana amazonensis promastigotes assessed as reduction in endogenous 5-dehydro episterol level at 0.3 uM after 96 hrs by gas-liquid chromatography; format: functional; parameters: scale not given: the % may be the effect or the level left; in short: as §2
Trypanosoma cruzi = assay: Antitrypanosomal activity against trypomastigotes of Trypanosoma cruzi Tulahuen C2C4 containing lacZ gene in rat L6 cells after 4 days by chlorophenol red-beta-D-galactopyranoside/Nonidet assay; format: functional, organism-based; details: Tulahuen C2C4, L6, 96 h
In short: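 L-6 rat myoblasts seeded at 2,000 cells/well in RPMI 1640 with 10% FBS and 2 mM L-glutamine. After 24 h, 5,000 T. cruzi Tulahuen C2C4 lacZ trypomastigotes added with serial drug dilution. Incubated at 37°C in 5% CO2 for 4 days. CPRG/Nonidet substrate added and colour read at 540 nm after 2–4 h. IC50 from sigmoidal curve. Duplicate determinations.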

Leishmania amazonensis [10] = assay: Inhibition of sterol biosynthesis in Leishmania mexicana amazonensis promastigotes assessed as reduction in endogenous cholesta-5,7,24-trien-3beta-ol level at 1 uM after 96 hrs by gas-liquid chromatography; format: functional; parameters: scale not given: the % may be the effect or the level left; in short: as §1
Leishmania amazonensis [11] = assay: Inhibition of sterol biosynthesis in Leishmania mexicana amazonensis promastigotes assessed as reduction in endogenous 5-dehydro episterol level at 3 uM after 96 hrs by gas-liquid chromatography; format: functional; parameters: scale not given: the % may be the effect or the level left; in short: as §1
Leishmania amazonensis [12] = assay: Inhibition of sterol biosynthesis in Leishmania mexicana amazonensis promastigotes assessed as reduction in endogenous cholesta-5,7,24-trien-3beta-ol level at 3 uM after 96 hrs by gas-liquid chromatography; format: functional; parameters: scale not given: the % may be the effect or the level left; in short: as §1
Leishmania amazonensis [13] = assay: Inhibition of sterol biosynthesis in Leishmania mexicana amazonensis promastigotes assessed as reduction in exogenous cholesterol level at 10 uM after 96 hrs by gas-liquid chromatography; format: functional; parameters: scale not given: the % may be the effect or the level left; in short: as §1
Leishmania amazonensis [14] = assay: Inhibition of sterol biosynthesis in Leishmania mexicana amazonensis promastigotes assessed as reduction in exogenous cholesterol level at 3 uM after 96 hrs by gas-liquid chromatography; format: functional; parameters: scale not given: the % may be the effect or the level left; in short: as §1
Leishmania amazonensis [15] = assay: Inhibition of sterol biosynthesis in Leishmania mexicana amazonensis promastigotes assessed as reduction in endogenous 5-dehydro episterol level at 1 uM after 96 hrs by gas-liquid chromatography; format: functional; parameters: scale not given: the % may be the effect or the level left; in short: as §1
Leishmania amazonensis [16] = assay: Inhibition of sterol biosynthesis in Leishmania mexicana amazonensis promastigotes assessed as reduction in endogenous cholesta-7,24-dien-3beta-ol level at 1 uM after 96 hrs by gas-liquid chromatography; format: functional; parameters: scale not given: the % may be the effect or the level left; in short: as §1
Leishmania amazonensis [17] = assay: Inhibition of sterol biosynthesis in Leishmania mexicana amazonensis promastigotes assessed as reduction in endogenous episterol level at 1 uM after 96 hrs by gas-liquid chromatography; format: functional; parameters: scale not given: the % may be the effect or the level left; in short: as §1
Leishmania amazonensis [18] = assay: Inhibition of sterol biosynthesis in Leishmania mexicana amazonensis promastigotes assessed as reduction in endogenous cholesta-7,24-dien-3beta-ol level at 3 uM after 96 hrs by gas-liquid chromatography; format: functional; parameters: scale not given: the % may be the effect or the level left; in short: as §1
Leishmania amazonensis [19] = assay: Inhibition of sterol biosynthesis in Leishmania mexicana amazonensis promastigotes assessed as reduction in exogenous cholesterol level at 1 uM after 96 hrs by gas-liquid chromatography; format: functional; parameters: scale not given: the % may be the effect or the level left; in short: as §1
Leishmania amazonensis [20] = assay: Inhibition of sterol biosynthesis in Leishmania mexicana amazonensis promastigotes assessed as reduction in endogenous episterol level at 3 uM after 96 hrs by gas-liquid chromatography; format: functional; parameters: scale not given: the % may be the effect or the level left; in short: as §1

| Structure (SMILES) | IC50 (Leishmania donovani) [µM] | IC50 (Squalene synthase) | MIC (Leishmania amazonensis [1]) [µM] | IC50 (L6) [µM] | IC50 (Plasmodium falciparum) [µM] | IC50 [6] [µM] | IC50 [7] [µM] | IC50 (Trypanosoma cruzi) [µM] | Activity (Leishmania amazonensis [10]) [%] | Activity (Leishmania amazonensis [11]) [%] | Activity (Leishmania amazonensis [12]) [%] | Activity (Leishmania amazonensis [14]) [%] | Activity (Leishmania amazonensis [15]) [%] | Activity (Leishmania amazonensis [17]) [%] | Activity (Leishmania amazonensis [18]) [%] | Activity (Leishmania amazonensis [19]) [%] | Activity (Leishmania amazonensis [20]) [%] | further results |
| --- | --- | --- | --- | --- | --- | --- | --- | --- | --- | --- | --- | --- | --- | --- | --- | --- | --- | --- |
| C(=C1/CN2CCC1CC2)/c1ccc(-c2ccccc2)cc1 | 41.3 | Not Active | 0.3 (≈ 0.0826 µg/mL) | 13.4 | 3.1 | 0.7 | > 1 | 1.8 | – | – | – | – | – | – | – | – | – | Activity (Leishmania amazonensis [2]): 42.2%; Activity (Leishmania amazonensis [3]): 26.4%; Activity (Leishmania amazonensis [4]): 31.4%; Activity (Leishmania amazonensis [5]): 36.7%; Activity (Leishmania amazonensis [8]): 33.3%; Activity (Leishmania amazonensis [9]): 18.1% |
| OC[C@H]1CC2CCN1C[C@@H]2C#Cc1ccc(-c2ccccc2)cc1 (stereo not given in full) | 33.7 | – | 10 (≈ 3.17 µg/mL) | 11 | 1.4 | 0.5 | > 1 | 5.8 | 20.1 | 36 | 32.7 | 14 | 49.3 | 7.6 | 10.7 | 15.4 | 6.6 | Activity (Leishmania amazonensis [13]): >99%; Activity (Leishmania amazonensis [16]): 7.6% |
| CC(C)(C)[Si](C)(C)Oc1ccc(C2=CN3CCC2CC3)cc1 | 31.1 | – | 3 (≈ 0.947 µg/mL) | 23.8 | 4.1 | 2.1 | > 1 | 16.3 | 9 | 21.2 | 10.7 | 55.4 | 54.7 | 7.1 | 4.8 | 29.2 | 7.9 | – |
| c1ccc(-c2ccc(CC3CN4CCC3CC4)cc2)cc1 (stereo not given) | > 108 | Not Active | 1 (≈ 0.277 µg/mL) | 20.5 | 2.8 | 0.7 | > 1 | 4.7 | 10.4 | – | – | – | 30.3 | 8.2 | – | 51.1 | – | – |

— ChEMBL document CHEMBL1137637, “Quinuclidine derivatives as potential antiparasitics” (Antimicrob Agents Chemother, 2007)
